Source: the RNAGym collection of RNA variant scans (doi:10.1126/science.aae0568)
Fewer inactive variants are shown than the library holds.

B1: tRNA (parent)
chain: GUUCCGUUGGCGUAAUGGUAACGCGUCUCCCUCCUAAGGAGAAGACUGCGGGUUCGAGUCCCGUACGGAACG

Variants of: B1
Experiment: yeast fitness relative to wild type (ratio to wild type); higher = fitter; tRNA-Arg(CCU), competitive growth, 37 C, YPD
Summary of the method: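 For this measurement, the tRNA-Arg(CCU) gene was varied by chemical synthesis at a 3% per-site mutation rate across 69 sites, and each variant was placed at the native genomic locus in Saccharomyces cerevisiae. The pooled strains went through a 24-hour competition in YPD at 37°C in six parallel replicates, with amplicons from start and end populations read by 100-nucleotide paired-end sequencing. Darwinian fitness relative to wild type followed from the change in each genotype's frequency. Genotypes needed ≥ 100 starting reads, and estimates < 0.5 were set to 0.5.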
Work on GUUCCGUUGGCGUGAUGGUAACGCGUCUCCCUCCUAAGGAGAAGAGUGCGGGUUCGAGUCCUGUACGGAACG yielded a yeast fitness of 0.725.
For GUUCCGUUGGCGUAAUGGUAACGCGUCUCCCUCCUGAGGAGAAGAGUGUGGGUUCGAGUCCCGUACGGAACG, the yeast fitness was 0.763.
GUUACGUUGGCGUAAUGGUAACCCGUCUCCUUCGUAAGGAGAGGCCUGCGGGUUCGUGUCCCGUACGGAACG gave a yeast fitness of no more than 0.5.
GUUCCGUUGGCGUAAUGGUAACGCAUCUCUCUCCUAAGGAGAAGACUGCGGGUUCGAGUCCCGUACGGAACG showed a yeast fitness of 1.
Work on GUCCCGUUGGCGUAAUGGUGACGCGUCUCCCUCCUAAGGAGAAGACUGCGGGUUCGAGUCCCGAGCGGAACG yielded a yeast fitness of no more than 0.5.
In the case of GUUCCGUUGGCGUAAUGGUAACGCGUCUCACUCCUAAGGAGAAGACUGCGGGUUCGAGUCCCGUACAGAACG, the yeast fitness is reported as 0.822.
Variant GUUCCGUUGGCGUAAUGGUAACGCCUCUCCCUCCUAAGGAGAAGACUGCGGGUUCGAGUCCCAUCCGGAACG has a yeast fitness of 0.6.
With GUUCCGUUGGCGUAAUGGUAACGCGUCUCCCUCCUAAGGAGAAGACUGCGGGUUCGUGUCCCGUACGGUACG the yeast fitness was 0.668.
GUUCCGUUGGCGUAGUGGUAACGCGUCUCCCUCCAAAGGAGAAGACUGCGGGUUCGAGUCCACUACGGAACG showed a yeast fitness of no more than 0.5.
With GUUCCGUUGGCGUAAUGGUAACGCGUCUGCCUCCUAAGGAGAAGACGGGGGGUGCGAGUCCCGUACGGAACG the yeast fitness was no more than 0.5.
GUUCCGUUGGCGUAAUGGUAAGGCGUCUUCCUCCUAUGGAGAAGACUGCGGGUUCGAGUCCCGUACGGAACG showed a yeast fitness of 0.589.
Variant GUUCCGUUGGCGUAAUGGUAACGCGUCUCCCUCCUAAGGAUAAGACUGCGGCUUCGAGUCCCGUACGGAACG has a yeast fitness of 0.584.
In the case of GUUCCGUUGGCGUAAUGGUAAUGCGUCUCCCUUCUAAGGAGAAGACUGCGGAUUCGAGUCCCGUAUGGAACG, the yeast fitness is reported as no more than 0.5.
Work on GUUCCGUUGGCGUAAUGGUAACACGUCUGCCUCCUAAGGAGAAGUUUGCGGGUUCGAGUGUCGUACGGGACG yielded a yeast fitness of no more than 0.5.
Work on GUUCCGUUGGCGUAAUGGUAACGCGUCUCCCGCCUAAGGAGAAGGCUGCGGGUUCGAGUCCCGUACGGAACG yielded a yeast fitness of 0.673.
In the case of GUUCUGUUGGCGUAAUGGUAACGCGUCUCCCUCCUAAGGAGAAGACCGCGGGUCGGAGUCCCGUACGGAACG, the yeast fitness is reported as no more than 0.5.
GUUCCGUUGGCGUAAUGGUAAGGCGUCUCCCUCCUAAGGAGAAGACUGCGGAAUCGAGUCCCGUACGGAACG gave a yeast fitness of no more than 0.5.
GUUCAGUUGGCGUAAUGGUAACGCGUCUCCAUCCUAAGGAGAAGAGUGCGGGUUCGAGUCCCGUACGGAACG gave a yeast fitness of no more than 0.5.
GUUCCGUUGGCGUAAUGGUAACGCGUUUCUCUCCUAAGGAGAAGACUGCGGGAUCGAGUCCCGUGCGGCACG showed a yeast fitness of no more than 0.5.
In the case of GUUCCGUUGGCGUGAUGGUAACGCGUCUCCCUCCGAAGGAGAAGACUGCGGCUUCGAGUCCCGUACGGAACG, the yeast fitness is reported as no more than 0.5.
For GUUCCGUUGGCGUAAUGGUUACGCGUCUCACUCCUAAGGAGAAGACUGCGGGUUCGAGUCCCGUACUGAACG, the yeast fitness was 0.527.
With GUUCCGUUGGCAUAAUGGUAACACGUCUCCCUCCGGAGGAGAAGACUGCGGGUUCGCGUCCUGUACGGAACG the yeast fitness was no more than 0.5.
Variant GUUCCCUUGGCGUAAUGGUAACGCGUCUCCCUCCUAAGGAGAAGACUGCGAGUUCGAGUCCCGUACGGAGCG has a yeast fitness of no more than 0.5.
In the case of GUUCCGUUGGCGUAAUGGUAACGCGUCUCCUUCCUAGGGAGAAGCCUGCGGGUUCGAGUCCCGUACGGACCG, the yeast fitness is reported as no more than 0.5.
With GUUCCGUUGGCGAAAUGGUAACGCGUCUCCCUCCUAAGGUGAAGACUGCGGGUUCGAGUCCCGUACGGAACG the yeast fitness was 0.99.
GUUCCGAUGGCGUAAUGGUAACGCGUCUCCCUCCUAAGCAGAAGACUGCGGGUUCGAGUCCCGUACGGAACG gave a yeast fitness of 0.608.
In the case of GUUCCGGUGGCGAAAUGGUAACGCGUCUCCCUCCUAAGGAGAAGACUGCGGGUUCGAGUCCCGUACGGUACG, the yeast fitness is reported as 0.629.
For GUUCCGUUGGCGUAAUCGUAACGCGUCUCCCUCCUAAGGACAAGACUGCGGGUUCGAGUCCCGUACGGAACG, the yeast fitness was 0.664.
With GUUCCGCUGGCGUAAUGGUAACGCGUCUCCCCCCUAAGGAGAAGACUGCGGGUUCGAAUCCCGUACGGACCG the yeast fitness was no more than 0.5.
For GUUCCGUUGGCGUAAUGGUAACGCGUCUCCCUCCUACGGAGAAGACUGCGGGUUCGAGUCCCGUACCGAACG, the yeast fitness was 0.846.
For GUUCCGUUGGCGUAAUGGUAACGCGCCUCCCUGCUAAGGAGCAGACUGCGGGUUCGAGUCCCGUACGGAACG, the yeast fitness was 0.537.
Work on GUUCCGUUGGCGUCAUGGUAACGCGUCUCCCUCCUAAGGAGAAGACUGCGGGUUCGAGUCCAGUACGGAACG yielded a yeast fitness of 0.65.
In the case of GUUCCGUUGACGUAAUGGUAGCGCGUCUCACUCCUAAGGAGCAGACUGCGGGUUCGAGUCCCGUACGGAACG, the yeast fitness is reported as no more than 0.5.
Work on GUUCCGUUGGAGUAAUGGUAACGCGUCUCCCUCCUAAGGGGAAGACUGCGGGUUCGAGUCCCGUACGGAACG yielded a yeast fitness of 0.602.
With GUUACGUUGGCGUAAUGGUAACGCGUCUCACUCCUAAGGAGAAGACUCCGGGUUCGAGUCCCGUACGGAACG the yeast fitness was no more than 0.5.
For GUUCCGUUCGCGUCAUGGUAACGCGUCUCCCUCCUAAGGAGAAGACUGCGGGUUCGGGUCCCGUACGGAACG, the yeast fitness was no more than 0.5.
GUUCCGUUGACGUAAUGGUAACGCGUCUCCCUCCUGAGGAGAAGACUGCGGGUUCGAGUCCCGUUCGGAACG showed a yeast fitness of no more than 0.5.
In the case of GUUCCGUUGGCGUAAUGGUAACGGGUCUCCCUCCUACGGAGAAGACUGCGGGUUCGAGUCCCGUACGGAACG, the yeast fitness is reported as 0.563.
